Measurements: ChEMBL document CHEMBL4261550, “Triazolopyrimidines identified as reversible myeloperoxidase inhibitors” (Medchemcomm, 2017)
Calls of active or inactive are those of the source. The calls are words filed in the database; no cut-off is given here.

Assays:
[1] = molecular target: T1, Myeloperoxidase (Homo sapiens) (UniProt P05164); assay: Irreversible inhibition of human MPO peroxidase activity at 20 nM preincubated for up to 30 mins followed by H2O2 addition and 2 to 10 times compound dilution measured at 30 secs time interval for 5 mins by amplex red reagent based fluorescence assay
T1 sequence (whole entry): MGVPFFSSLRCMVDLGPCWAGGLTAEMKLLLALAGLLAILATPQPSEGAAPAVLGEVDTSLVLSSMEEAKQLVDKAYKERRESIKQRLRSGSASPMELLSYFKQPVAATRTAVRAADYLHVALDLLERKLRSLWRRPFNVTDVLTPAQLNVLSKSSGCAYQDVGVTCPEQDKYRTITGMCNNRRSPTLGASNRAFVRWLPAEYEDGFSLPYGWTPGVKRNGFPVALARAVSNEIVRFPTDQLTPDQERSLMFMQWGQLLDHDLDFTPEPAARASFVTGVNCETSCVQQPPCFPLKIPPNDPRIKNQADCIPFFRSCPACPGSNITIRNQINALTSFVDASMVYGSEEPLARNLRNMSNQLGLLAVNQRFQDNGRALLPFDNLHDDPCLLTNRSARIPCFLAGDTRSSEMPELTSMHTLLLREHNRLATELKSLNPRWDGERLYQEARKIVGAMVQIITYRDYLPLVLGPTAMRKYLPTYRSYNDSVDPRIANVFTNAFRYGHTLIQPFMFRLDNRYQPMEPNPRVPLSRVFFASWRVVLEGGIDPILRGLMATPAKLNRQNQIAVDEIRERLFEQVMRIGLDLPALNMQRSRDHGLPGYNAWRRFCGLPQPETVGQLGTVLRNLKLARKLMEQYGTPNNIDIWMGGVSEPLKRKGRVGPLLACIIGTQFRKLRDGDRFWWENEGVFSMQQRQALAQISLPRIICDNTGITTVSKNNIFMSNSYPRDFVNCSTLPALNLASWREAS
In short: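 MPO (20 nM, phosphate buffer) was preincubated with inhibitor and 100 nM H2O2 for 2, 10, 20 and 30 min. Inhibitor was at 5x–10x the Amplex Red IC50 when that IC50 was > 1 μM, or 2–10x the enzyme concentration when it was < 1 μM. Controls were peroxide with 0.2% DMSO, and 4-hydroxybenzoic acid hydrazide. Unbound inhibitor was removed on a G50 spin column. Flow-through was assayed by Amplex Red, and the initial rate gave % activity remaining versus control. Runs were repeated with 100 mM NaCl and 150 μM L-methionine.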

Myeloperoxidase [2] = molecular target: T2, Myeloperoxidase (Homo sapiens, UniProt P05164); assay: Inhibition of human MPO assessed as reduction in enzyme-mediated chlorination by measuring reduction in HOCl formation preincubated for 10 mins followed by H2O2/NaCl addition and measured at 30 secs time interval for 5 mins by APF dye based fluorescence assay
T2 sequence (P05164 whole entry): T1 sequence (whole entry)

[3] = molecular target: T1, Myeloperoxidase (Homo sapiens); assay: Inhibition of human MPO assessed as reduction in enzyme-mediated chlorination by measuring reduction in HOCl formation at 10 uM preincubated for 10 mins followed by H2O2/NaCl addition and measured at 30 secs time interval for 5 mins by APF dye based fluorescence assay relative to control
In short: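 HTS APF chlorination, 1536-well: 1.75 nM human MPO with 20 μM H2O2 final, compound 10 μM final, preincubated 10 min; APF reagent added, fluorescence 485/535 nm read every 30 s for 5 min; slope normalized to DMSO (0%) and no-MPO wells (100% inhibition).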

[4] = Hypochlorus scavenging activity at 10 uM in presence of sodium hypochlorite after 15 mins by APF dye based fluorescence assay relative to control; type: functional
In short: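 NaOCl-scavenger counterscreen in 1536-well format: 50 μM NaOCl in place of MPO with APF reagent, compound 10 μM final; fluorescence intensity read after 15 min incubation; ≥20% loss of fluorescence flagged as interference.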

Myeloperoxidase [5] = molecular target: T2, Myeloperoxidase; assay: Inhibition of human MPO assessed as reduction in enzyme-mediated chlorination by measuring reduction in HOCl formation in presence of H2O2/NaCl measured at 30 secs time interval for 5 mins by APF dye based fluorescence assay
Myeloperoxidase [6] = molecular target: T2, Myeloperoxidase; assay: Inhibition of human MPO peroxidase activity in presence of H2O2 measured at 30 secs time interval for 5 mins by amplex red reagent based fluorescence assay
[7] = Redox activity assessed as conversion of resazurin reagent to resorufin at 10 uM after 30 mins by fluorescence assay relative to control; type: physicochemical; conditions: 0.5 h
In short: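 Redox counterscreen: compound 10 μM final incubated with 5 μM resazurin reagent (final) 30 min; fluorescence intensity read; normalized to a reactive styrylpyrimidotriazinedione standard at 10 μM as 100%.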

[8] = molecular target: T1, Myeloperoxidase (Homo sapiens); assay: Ratio of IC50 for human MPO chlorination preincubated for 10 mins to IC50 for human MPO chlorination without preincubation
Thyroid peroxidase = molecular target: T3, Thyroid peroxidase (Homo sapiens, UniProt P07202); assay: Inhibition of recombinant human C-terminal His6-tagged TPO (15 to 839 residues) expressed in baculovirus infected insect cells assessed as reduction in H2O2-catalyzed 3,5-iodo tyrosine formation using 3-iodotyrosine and potassium iodide preincubated for 10 mins followed by 3,5-iodo tyrosine/potassium iodide/H2O2 addition and measured after 15 mins
T3 sequence (P07202 whole entry): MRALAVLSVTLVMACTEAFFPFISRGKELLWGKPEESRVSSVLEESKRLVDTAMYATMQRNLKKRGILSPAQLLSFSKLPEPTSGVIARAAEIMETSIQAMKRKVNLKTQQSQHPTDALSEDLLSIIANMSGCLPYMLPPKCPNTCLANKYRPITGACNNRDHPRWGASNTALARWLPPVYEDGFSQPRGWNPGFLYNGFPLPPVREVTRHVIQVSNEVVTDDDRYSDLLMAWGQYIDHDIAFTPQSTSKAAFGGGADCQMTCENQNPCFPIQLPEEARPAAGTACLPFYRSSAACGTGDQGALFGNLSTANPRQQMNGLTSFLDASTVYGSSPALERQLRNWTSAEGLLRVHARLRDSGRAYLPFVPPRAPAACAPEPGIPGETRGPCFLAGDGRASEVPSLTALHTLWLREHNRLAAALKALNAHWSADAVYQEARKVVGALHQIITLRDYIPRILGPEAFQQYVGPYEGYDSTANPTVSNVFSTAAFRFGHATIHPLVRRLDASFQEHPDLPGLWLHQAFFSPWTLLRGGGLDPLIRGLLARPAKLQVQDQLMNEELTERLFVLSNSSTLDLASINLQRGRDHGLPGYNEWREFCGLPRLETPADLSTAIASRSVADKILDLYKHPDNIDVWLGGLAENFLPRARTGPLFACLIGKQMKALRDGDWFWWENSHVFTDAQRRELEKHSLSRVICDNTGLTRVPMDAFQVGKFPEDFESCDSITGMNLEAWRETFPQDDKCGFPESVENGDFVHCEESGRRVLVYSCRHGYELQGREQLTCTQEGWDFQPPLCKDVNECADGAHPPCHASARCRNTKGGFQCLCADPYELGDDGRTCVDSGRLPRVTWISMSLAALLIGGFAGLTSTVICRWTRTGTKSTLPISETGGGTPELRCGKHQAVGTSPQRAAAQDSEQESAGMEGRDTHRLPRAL
In short: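 TPO residues 15–839 with C-terminal His6, baculovirus/T. ni expressed, purified by Ni affinity, anion exchange and size exclusion; 4.0 nM in 100 mM KPi pH 7.4, 10 min rt preincubation with inhibitor; then 400 μM KI/240 μM 3-iodotyrosine mix and 20 μM H2O2 (added solutions); 3,5-iodotyrosine formation monitored.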

Myeloperoxidase [9] = molecular target: T2, Myeloperoxidase; assay: Inhibition of MPO in human neutrophils assessed as reduction in PMA-stimulated HOCl production incubated for 3 mins and measured for 25 mins by luminol reagent based luminescence assay
In short: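 Neutrophils from healthy donors isolated by dextran sedimentation then Ficoll-Paque, resuspended in HBSS; 1.106 cells/mL stimulated with 100 nM PMA; inhibitor 22 μM down to 1 nM (1:3, 10 doses) in 10% ethanol/50% PEG/40% water, 3 min at rt; luminol 100 μM final, read 25 min at 37 °C; rate taken from initial linear region.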

[10] = molecular target: T1, Myeloperoxidase (Homo sapiens); assay: Substrate activity at human MPO assessed as reversion of enzyme to resting state at 80 uM in presence of H2O2 by stopped flow assay
In short: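 Stopped-flow at 25 °C: syringe 1 with 2 μM MPO and 5 μM H2O2 in phosphate buffer, syringe 2 with inhibitor and 5 μM H2O2; equal volumes rapidly mixed, spectra acquired in PDA mode to follow several MPO species; representative of numerous replicates.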

SMILES	IC50 (Myeloperoxidase [2])	also measured
NNC(=O)c1ccc(O)cc1		inhibition [1]: Active
Cc1ccccc1COc1nc(N)nc2[nH]nnc12	470 nM	
Nc1nc(OCc2ccccc2)c2[nH]c(O)nc2n1	> 13000 nM	
Oc1nc(OCc2ccccc2)c2nn[nH]c2n1	> 13000 nM	
Nc1nc(Oc2ccccc2)c2nn[nH]c2n1	> 13000 nM	
Nc1nc(OCc2cccc(OC(F)F)c2)c2nn[nH]c2n1	200 nM	
Nc1nc(OCc2ccc(F)cc2)c2nn[nH]c2n1	47 nM	
Cn1nnc2c(OCc3ccccc3)nc(N)nc21	> 13000 nM	
Nc1nc(OCc2cccc(F)c2)c2nn[nH]c2n1	40 nM	
Nc1nc(OCc2cccc(Cl)c2)c2nn[nH]c2n1	200 nM	
Nc1nc(OCc2ccccc2Cl)c2nn[nH]c2n1	180 nM	
Nc1nc(OCc2ccccc2F)c2nn[nH]c2n1	78 nM	
Nc1nc(OCc2ccccc2)c2[nH]cnc2n1 [6-O-BENZYLGUANINE]	> 13000 nM	
Cc1ccc(COc2nc(N)nc3[nH]nnc23)cc1	510 nM	
Nc1nc(OCc2ccc(C(F)(F)F)cc2)c2nn[nH]c2n1	140 nM	
O=c1[nH]c(=S)n(C[C@H]2CCCO2)c2nc[nH]c12	9 nM	inhibition [3]: 30%; Activity [4]: < 20%; IC50 (Myeloperoxidase [5]): 56 nM; IC50 (Myeloperoxidase [6]): 12 nM; Activity [7]: Not Active; Ratio IC50 [8]: 6; IC50 (Thyroid peroxidase): 3.9 µM; IC50 (Myeloperoxidase [9]): 1000 nM
CCNc1nc(OCc2ccccc2)c2nn[nH]c2n1	2900 nM	
Nc1nc(OCc2ccccc2)c2cn[nH]c2n1	> 13000 nM	
Nc1nc(OCCc2ccccc2)c2nn[nH]c2n1	630 nM	
COc1cccc(COc2nc(N)nc3[nH]nnc23)c1	490 nM	
N[C@@H](Cc1c[nH]c2ccccc12)C(=O)OCc1ccccc1	200 nM	inhibition [3]: 30%; Activity [4]: < 20%; IC50 (Myeloperoxidase [5]): 110 nM; IC50 (Myeloperoxidase [6]): > 13000 nM; Activity [7]: Not Active; Activity [10]: Active
c1ccc(COc2ncnc3[nH]nnc23)cc1	> 13000 nM	
